Screening data from PubChem.
KCNK3 inh: human KCNK3 channel inhibition, primary screen; O14649; CHO-KCNK3 thallium flux, FluxOR fluorescence; hits give low values; B-score at 10 µM; 340,000 compounds, 0.84% hits; AID 602410;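 active means B-score under library mean minus 4 SD, starting fluorescence ratio at most library mean plus 5 SD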;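 further: more negative B-score means stronger inhibition of thallium flux through KCNK3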
PHOSPHO1 block: inhibitors of human PHOSPHO1 phosphatase; Q8TCT1; recombinant PHOSPHO1, absorbance phosphatase assay; inhibition, % at 13.3 µM; 290,000 compounds, 1.1% hits; in the data active means inhibition above about 60%
KCNK9 block: human KCNK9 channel inhibition | Q9NPC2 | HEK293 KCNK9, FluxOR thallium flux fluorescence; hits give low values | B-score at 10 µM | 310,000 compounds, 1.2% hits;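 active means ratio B-score over 3 SD below the library mean, with starting fluorescence within 5 SD of its mean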;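 further: negative B-score means less thallium flux so channel inhibition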
KCNQ1 block: human KCNQ1 channel inhibition; AID 2642; CHO-K1 KCNQ1, FluxOR thallium flux fluorescence; hits give high values; B-score at 10 µM; 310,000 compounds, 1.3% hits;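 active means compounds whose thallium flux B-score, printed positive for inhibition, exceeds three library SD while starting fluorescence stays within three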;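 further: channel opened by potassium depolarization with thallium stimulus after 20 min compound exposure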
hERG protect: shields human hERG channel from block by proarrhythmic agents; Q12809; CHO-hERG, FluxOR thallium flux, dofetilide IC70 present; activation (rescue from dofetilide block), less the hit threshold, % at 10 µM; 310,000 compounds, 0.51% hits;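 active means activation above the mean of controls blocked by dofetilide plus 5 SD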;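 further: thallium influx through hERG after potassium depolarization seen as dye fluorescence rise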
Target sequence (Q12809 whole entry, looked up): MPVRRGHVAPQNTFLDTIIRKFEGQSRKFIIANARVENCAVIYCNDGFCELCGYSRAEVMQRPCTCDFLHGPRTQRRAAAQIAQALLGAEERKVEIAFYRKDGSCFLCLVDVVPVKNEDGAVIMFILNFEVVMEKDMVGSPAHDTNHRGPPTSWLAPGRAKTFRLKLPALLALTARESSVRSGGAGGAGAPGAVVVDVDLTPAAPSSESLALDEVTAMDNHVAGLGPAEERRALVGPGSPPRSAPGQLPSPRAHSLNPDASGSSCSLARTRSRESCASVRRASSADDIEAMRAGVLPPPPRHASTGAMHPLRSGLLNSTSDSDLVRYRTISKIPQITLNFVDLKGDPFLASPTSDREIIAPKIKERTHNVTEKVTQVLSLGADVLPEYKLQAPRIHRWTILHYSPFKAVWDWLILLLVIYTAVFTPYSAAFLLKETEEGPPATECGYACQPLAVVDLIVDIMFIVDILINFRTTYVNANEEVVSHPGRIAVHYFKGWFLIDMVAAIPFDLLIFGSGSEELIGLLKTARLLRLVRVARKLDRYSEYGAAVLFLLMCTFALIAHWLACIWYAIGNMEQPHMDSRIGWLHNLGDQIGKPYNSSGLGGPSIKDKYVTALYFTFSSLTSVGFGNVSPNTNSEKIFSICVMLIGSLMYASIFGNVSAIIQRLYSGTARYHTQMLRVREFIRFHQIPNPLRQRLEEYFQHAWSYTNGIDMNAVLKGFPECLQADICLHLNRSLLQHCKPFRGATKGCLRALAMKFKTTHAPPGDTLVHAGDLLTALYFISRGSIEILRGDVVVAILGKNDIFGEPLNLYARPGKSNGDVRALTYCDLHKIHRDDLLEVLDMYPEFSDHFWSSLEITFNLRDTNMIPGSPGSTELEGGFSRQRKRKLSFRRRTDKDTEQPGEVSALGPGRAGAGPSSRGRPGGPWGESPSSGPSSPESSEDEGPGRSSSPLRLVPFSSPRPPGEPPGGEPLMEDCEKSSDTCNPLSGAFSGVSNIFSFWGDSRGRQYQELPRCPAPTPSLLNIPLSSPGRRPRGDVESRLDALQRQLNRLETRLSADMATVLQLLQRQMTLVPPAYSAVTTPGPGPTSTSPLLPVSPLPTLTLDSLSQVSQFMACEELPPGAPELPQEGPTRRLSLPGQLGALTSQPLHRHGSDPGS
KCNQ1 act: potentiates or activates the human KCNQ1 potassium channel; B-score at 10 µM; CHO-K1 KCNQ1, thallium flux FluxOR fluorescence; hits give high values; 310,000 compounds, 0.35% hits;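 active means fluorescence ratio B-score, a plate-corrected score, at least three library SD, with initial intensity B-score within 5 SD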
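System: CHO-K1 cells stably expressing KCNQ1 / Medium: assay buffer for compound exposure, DMSO matched across wells / Reagent: thallium- and potassium-containing depolarizing buffer / Compound: one concentration, matched DMSO / Incubation: 20 min compound pretreatment at room temperature / Measured by: kinetic FluxOR fluorescence, 10 s baseline plus 110 s post-stimulus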
Of the large screens only hits and unclear results are named; the others gave an inactive call. Sampled rows, rich in hits. Any-hit rate of the full collection: about 4%.

CC(Nc1nc(-c2ccccc2F)nc2ccccc12)c1ccccc1 (stereo unspecified)	KCNK9 block -7.46 (no result: PHOSPHO1 block)
O=c1oc(-c2ccc(Br)cc2)nc2ccccc12	none
COc1ccccc1-c1sc2cc3c(cc2c1C#Cc1ccccn1)OCO3	none (no result: PHOSPHO1 block, KCNK9 block, KCNQ1 block, hERG protect, KCNQ1 act)
CNc1ccc(/C=C/C(=O)c2ccc(C)cc2)cc1[N+](=O)[O-]	none
O=C(NCCc1ccccc1Cl)C1CCC(=O)N(Cc2cccc(C(F)(F)F)c2)C1 (stereo unspecified)	none
COc1ccc(-c2c(C)nn(-c3ccccc3)c2N)cc1OC	hERG protect 4.7
CN(CC(O)COc1ccccc1F)C1CCCCC1 (stereo unspecified)	none
O=C(CSc1nnc(-c2ccncc2)n1-c1ccccc1)N1CCN(c2ccc(Cl)cc2)CC1	PHOSPHO1 block 93.2
Cc1cc2cc3c(=O)[nH]c(=O)nc-3n(CC(O)C(O)C(O)CO)c2cc1C (stereo unspecified)	none (no result: PHOSPHO1 block, KCNK9 block, KCNQ1 block, hERG protect, KCNQ1 act)
CCOc1cccc2cc(-c3cn4cc(C)ccc4n3)c(=O)oc12	hERG protect 10
C=CCn1c(COc2ccccc2F)nnc1SCC(=O)NC(=O)NCc1ccco1	PHOSPHO1 block 81
Cc1occc1C(=O)N1CCN(c2ccc(Cl)c(Cl)c2)CC1	none
CCCN1CCN(CCCNC(=O)C2CCN(c3nnc(-n4c(C)ccc4C)s3)CC2)CC1	PHOSPHO1 block 64.9
COc1ccc(/C=C2\SC(=O)NC2=S)cc1OC	hERG protect 5.7, KCNQ1 act 12
COC(=O)CSc1cccc2c1C(=O)CC2c1ccccc1 (stereo unspecified)	none
Cc1cc(C)c(NC(=O)c2cc3c(nc4sccn43)s2)c(C)c1	PHOSPHO1 block 71.1
O=C(NC(=S)N1CCN(c2ccc(Cl)cc2[N+](=O)[O-])CC1)c1cccs1	hERG protect 6.3, KCNQ1 act 20
COc1ccccc1NC(=O)Nc1ccc(-n2ccc(C(F)(F)F)n2)cc1	KCNK9 block -7.8
CN(C)CCOC(=O)/C(=C/c1cn(C)c2ccccc12)NC(=O)c1ccccc1	none
C=C(C)C(=O)OCC(O)COc1ccc(C(C)(C)c2ccc(OCC(O)COC(=O)C(=C)C)cc2)cc1 (stereo unspecified)	KCNK3 inh -12, KCNQ1 block 9 (no result: PHOSPHO1 block)
Cc1ccc(Nc2nc(/N=C/NO)n[nH]2)cc1C	PHOSPHO1 block 65
COc1ccc(Cn2nnnc2C(CC(C)C)N2CCC(C(N)=O)CC2)cc1 (stereo unspecified)	PHOSPHO1 block 66
Cc1ccc(C(=O)CC(=O)COc2ccc(Cl)cc2)cc1	KCNQ1 act 17
O=C(CCc1ccc(O)c(O)c1)N/N=C/c1ccc2c(c1)OCO2	KCNQ1 block 6
CCN(CC)c1ccc(/C=N/N2CCOCC2)c(O)c1	none
N#C/C(=C/c1ccc(N2CCCCC2)cc1)c1cccc(F)c1	none
CSc1ccc(C2NN=C(c3ccccc3)S2)cc1 (stereo unspecified)	hERG protect 15 (no result: PHOSPHO1 block)
CCNC(=S)N/N=C/c1c(C)nn(-c2cccc(Cl)c2)c1Cl	none
COc1cc(CN2CCNC(=O)C2CC(=O)N(C)Cc2cccnc2)cc(OC)c1 (stereo unspecified)	none
CCCC(=O)N(CCN(Cc1ccccc1)C(=O)CCC)Cc1ccccc1	none
CCOC(=O)c1c(NC(=O)CN2CCN(C(=O)c3ccco3)CC2)sc2c1CCCC2	hERG protect 29, KCNQ1 act 14
O=C(O)c1cc(Cl)c2ccccc2c1O	KCNQ1 block 6
N#CC1=C(N)NC(SCC(=O)Nc2ccccc2)=C(C#N)C12CCCC2	KCNQ1 block 10
CCCCn1c(NC(=O)c2ccccc2Cl)c(C#N)c2nc3ccccc3nc21	KCNQ1 block 10
Cc1ccccc1N(C(=O)c1snc(C(N)=O)c1N)C(C(=O)NC1CCCCC1)c1ccc(O)cc1 (stereo unspecified)	KCNQ1 block 6
CC(=O)C1=C(c2cccc([N+](=O)[O-])c2)N(C(C)=O)n2c(C)nnc2S1	KCNQ1 block 7
COc1cccc(C(=O)NCc2n[nH]c(=S)n2-c2cccc(C)c2)c1	PHOSPHO1 block 87
CC(C)COC(=O)/C(C#N)=C/c1c[nH]c2ccccc12	KCNK9 block -7.3
CCOc1cc(/C=N/NC(=O)c2ccccc2OCc2ccc(F)cc2)ccc1O	none (no result: PHOSPHO1 block, KCNK9 block, KCNQ1 block, hERG protect, KCNQ1 act)
C=C(C)c1cccc(C(C)(C)NC(=O)NCc2ccncc2)c1	PHOSPHO1 block 66
CCSc1nnc(NC(=O)CCNS(=O)(=O)c2cc(Br)cnc2N)s1	none
CC(C)(C)c1ccc(NC(=S)NCc2cccs2)cc1	none
COc1cc(/C=C2\SC(=S)NC2=O)ccc1OS(=O)(=O)c1ccccc1	KCNQ1 act 26 (no result: KCNK3 inh)
COc1ccc(OC)c(-c2cc(C(=O)N3CCc4ccccc4C3)no2)c1	KCNQ1 block 6
N#C/C(=C\c1cccc([N+](=O)[O-])c1)C(=O)NCc1ccc(Cl)cc1	none (no result: KCNK9 block, KCNQ1 block, hERG protect, KCNQ1 act)
Cc1cccc(NC(=S)NCC(C)CSc2ccc(Cl)cc2)c1 (stereo unspecified)	KCNQ1 block 9
CCCCCCCCS(=O)c1sc2nc(C)cc(C)c2c1N (stereo unspecified)	PHOSPHO1 block 94.1
C#CCOC(=O)c1ccc(-n2cncn2)nc1	none
Cc1cccc(OCc2nnc(SCC(=O)c3cccs3)n2C)c1C	PHOSPHO1 block 75.5
CCCCn1c(SCC(=O)N(CC)C2CCS(=O)(=O)C2)nc2cc(S(N)(=O)=O)ccc21 (stereo unspecified)	none
CN=C(Nc1ccc(C(=O)OC)s1)c1ccccc1	none
CC(C)NC(=O)c1noc2cc([N+](=O)[O-])ccc12	none
CC(c1ccco1)N(C(=O)COc1ccc(Cl)cc1Cl)c1ccccn1 (stereo unspecified)	KCNK9 block -8.08, KCNQ1 block 6
C[N+]1(CCOc2ccc([N+](=O)[O-])cc2)CCOCC1	PHOSPHO1 block 97
CCCCc1c(C)nc2nc(SCc3ccc(Cl)cc3)[nH]n2c1=O	KCNQ1 block 6
CCOC(=O)c1csc(NC(=O)c2ccc(S(=O)(=O)N(CC)CC)cc2)n1	none
Cc1cccc(NC(=S)NCC(c2ccccc2)N(C)C)c1 (stereo unspecified)	none
COc1ccccc1NC(=O)CSc1nnc(-c2ccc(NC(C)=O)cc2)n1C	PHOSPHO1 block 106
N#Cc1ccc(/C=N/NC(=O)c2cc(-c3cccs3)nc3ccccc23)cc1	KCNQ1 block 6
O=C(Nc1cccc(Cl)c1N1CCCC1)c1cccc(-c2cc3ccccc3oc2=O)c1	KCNK9 block -7.1
COc1cc(CC(=O)Nc2ccccc2N2CCOCC2)cc(OC)c1OC	none
COc1cc(NC(=O)c2ccccc2OCc2ccccc2)cc(OC)c1OC	hERG protect 11
O=C(CSc1nn(-c2ccc(F)cc2)c(=S)s1)NC(=O)NCc1ccco1	PHOSPHO1 block 83
CCOc1ccc(-n2c(SCC(=O)Nc3ccc4c(c3)OCO4)nc3ccccc3c2=O)cc1	none
